The values that follow come from PubChem BioAssay.

The other results are listed elsewhere or left out. Activity calls are given as the source filed them.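 Rule for the calls, unless noted: active = mean percent inhibition of the KCNQ2 thallium signal more than 5 SD above the buffer-only control wells; inactive = the rest.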

Sequence of Potassium voltage-gated channel subfamily KQT member 2 (Rattus norvegicus) (O88943 whole entry, looked up): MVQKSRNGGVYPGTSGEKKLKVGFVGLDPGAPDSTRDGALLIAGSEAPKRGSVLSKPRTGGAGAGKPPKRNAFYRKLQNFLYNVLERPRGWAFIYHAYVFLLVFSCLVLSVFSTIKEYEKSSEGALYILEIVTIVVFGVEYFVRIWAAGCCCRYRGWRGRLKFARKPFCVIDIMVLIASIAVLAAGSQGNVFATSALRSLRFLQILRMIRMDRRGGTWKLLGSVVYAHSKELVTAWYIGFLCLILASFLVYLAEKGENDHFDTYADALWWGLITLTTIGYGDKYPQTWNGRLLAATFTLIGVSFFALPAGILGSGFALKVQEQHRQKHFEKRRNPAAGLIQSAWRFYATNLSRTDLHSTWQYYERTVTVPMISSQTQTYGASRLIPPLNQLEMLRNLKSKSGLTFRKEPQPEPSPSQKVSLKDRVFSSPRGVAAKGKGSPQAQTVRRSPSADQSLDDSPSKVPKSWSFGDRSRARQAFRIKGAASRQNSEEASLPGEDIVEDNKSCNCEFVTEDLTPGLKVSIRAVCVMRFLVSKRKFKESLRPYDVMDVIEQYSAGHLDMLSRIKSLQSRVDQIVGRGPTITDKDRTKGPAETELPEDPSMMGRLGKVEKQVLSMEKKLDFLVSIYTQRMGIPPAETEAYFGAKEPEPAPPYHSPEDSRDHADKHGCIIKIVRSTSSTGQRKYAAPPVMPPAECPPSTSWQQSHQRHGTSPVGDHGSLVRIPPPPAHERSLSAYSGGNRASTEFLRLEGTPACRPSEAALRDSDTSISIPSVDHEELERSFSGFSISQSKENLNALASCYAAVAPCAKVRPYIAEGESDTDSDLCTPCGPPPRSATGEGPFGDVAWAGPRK
Sequence of Potassium voltage-gated channel subfamily E member 1 (Homo sapiens) + Potassium voltage-gated channel subfamily KQT member 1 (Homo sapiens) (P51787 whole entry, looked up): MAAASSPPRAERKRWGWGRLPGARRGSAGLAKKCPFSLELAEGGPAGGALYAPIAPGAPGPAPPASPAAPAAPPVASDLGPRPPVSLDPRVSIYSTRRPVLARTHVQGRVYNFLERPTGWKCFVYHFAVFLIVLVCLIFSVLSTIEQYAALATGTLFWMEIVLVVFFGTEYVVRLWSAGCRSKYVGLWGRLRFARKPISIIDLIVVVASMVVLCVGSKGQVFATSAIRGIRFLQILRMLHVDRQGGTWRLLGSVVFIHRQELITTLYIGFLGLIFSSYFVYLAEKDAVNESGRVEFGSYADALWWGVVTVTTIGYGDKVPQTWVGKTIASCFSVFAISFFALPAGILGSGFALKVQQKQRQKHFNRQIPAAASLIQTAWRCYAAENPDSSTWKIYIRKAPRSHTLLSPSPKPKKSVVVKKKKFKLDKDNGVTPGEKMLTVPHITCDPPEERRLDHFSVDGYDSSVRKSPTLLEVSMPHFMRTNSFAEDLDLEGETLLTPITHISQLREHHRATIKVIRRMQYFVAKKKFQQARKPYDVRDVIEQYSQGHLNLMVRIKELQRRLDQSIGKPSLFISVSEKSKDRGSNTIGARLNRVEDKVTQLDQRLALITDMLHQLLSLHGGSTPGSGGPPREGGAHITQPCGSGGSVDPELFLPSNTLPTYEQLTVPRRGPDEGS

The first assay has as its target Potassium voltage-gated channel subfamily KQT member 2 (Rattus norvegicus) (UniProt O88943). The assay is described as follows: block of rat KCNQ2 potassium channel – cell-based, selectivity assay for KCNQ1 inhibitor project (AID 651746).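 For inhibition: 0% = buffer control wells and 100% = XE-991 inhibitor control.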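 Note: KCNQ2 expressed in CHO cells.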 Conditions: KCNQ2 cells, FluxOR thallium flux fluorescence, at 10 µM; stronger effect = higher value.
Regarding `Cc1ccc2nc(C)c3c(c2c1)N(c1ccccc1)CC3`, the inhibition (in general, the drop in the measured response relative to a control, in per cent) was 83.7% (active). As for `FC(F)(F)c1cccc(NC(=S)Nc2cccc(Cl)c2)c1`, the call was inactive. The same measure, in the same setting: in the case of `S=C(NCc1ccc(Cl)cc1)NC12CC3CC(CC(C3)C1)C2` it was “inactive”. As to `CCc1ccc(-c2nn(-c3ccccc3)cc2CSC(=N)N)cc1`, the inhibition was 114% (active).

Regarding `CC(=O)N(C1=C(Cl)C(=O)c2ccccc2C1=O)c1ccc(C(=O)O)cc1`, the inhibition was 124% (active).

A further assay concerns the target Potassium voltage-gated channel subfamily E member 1 (Homo sapiens) + Potassium voltage-gated channel subfamily KQT member 1 (Homo sapiens) (UniProt P15382+P51787). The assay is described as follows: block of human IKs channel complex – CHO-K1 cells, thallium flux, FluxOR, selectivity assay for KCNQ1 inhibitor project (AID 652147;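 active = mean percent inhibition of duplicate wells above the buffer-only control mean plus 3 SD of those controls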). The following applies: KCNQ1/KCNE1 cells, FluxOR thallium flux fluorescence; at 10 µM. Put shortly:
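System: cells expressing KCNQ1/KCNE1 channels; timing: 20 min compound pre-incubation at room temperature; technique: FluxOR thallium influx fluorescence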
In the case of `Cc1ccc2nc(C)c3c(c2c1)N(c1ccccc1)CC3`, the outcome was inactive. Same read-out and setting: in the case of `FC(F)(F)c1cccc(NC(=S)Nc2cccc(Cl)c2)c1` it was “inactive”; in that of `S=C(NCc1ccc(Cl)cc1)NC12CC3CC(CC(C3)C1)C2`, “inactive”. Still for that read-out and setting: to `CCc1ccc(-c2nn(-c3ccccc3)cc2CSC(=N)N)cc1` belongs “inactive”.
